Screening results from PubChem.
T cruzi growth-1 = blocks T. cruzi growth in NIH3T3 culture; T. cruzi beta-gal in NIH3T3, GalScreen luminescence, 90 h; 77,000 compounds, 5.9% hits; inhibition, % at 8.34 µM;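 active means mean inhibition above about 93%, with at least 55% of replicates each passing it, limit read from the data, passing the limit was not always enough; inconclusive means only one of those two conditions holds; inactive means neither condition holds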
IDH1 R132H inh = blocks human IDH1 R132H reductase activity; O75874; diaphorase/resazurin fluorescence, 60 min; inhibition, % at 10 µM; 70,000 compounds, 0.18% hits; AID 624101; in the data active means inhibition above about 34%; inconclusive means no clear call, values can overlap the other calls; inactive means below about 11%;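 further: 0% = DMSO and 100% = no enzyme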
Pf Dd2 growth = blocks growth of Plasmodium falciparum Dd2 parasites | AID 1159554 | P. falciparum Dd2 growth, SYBR Green, 72 h; hits give low values | activity change, % at 10 µM | 94,000 compounds, 2.3% hits; in the data active means activity change below about -80%; inconclusive means no clear call, values can overlap the other calls
GASC1 inh = inhibitors of human demethylase GASC-1 KDM4C | GST-KDM4C 2-372, H3K9me3 peptide, LANCE TR-FRET | inhibition, % at 12.5 µM | 96,000 compounds, 0.15% hits | AID 720574;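 active means mean replicate inhibition above about 25%, with at least 55% of replicates also reaching it, limit read from the data, passing the limit was not always enough; inconclusive means only one of those two conditions met; inactive means neither condition met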
Target sequence (Q9H3R0 2-372 limits assumed): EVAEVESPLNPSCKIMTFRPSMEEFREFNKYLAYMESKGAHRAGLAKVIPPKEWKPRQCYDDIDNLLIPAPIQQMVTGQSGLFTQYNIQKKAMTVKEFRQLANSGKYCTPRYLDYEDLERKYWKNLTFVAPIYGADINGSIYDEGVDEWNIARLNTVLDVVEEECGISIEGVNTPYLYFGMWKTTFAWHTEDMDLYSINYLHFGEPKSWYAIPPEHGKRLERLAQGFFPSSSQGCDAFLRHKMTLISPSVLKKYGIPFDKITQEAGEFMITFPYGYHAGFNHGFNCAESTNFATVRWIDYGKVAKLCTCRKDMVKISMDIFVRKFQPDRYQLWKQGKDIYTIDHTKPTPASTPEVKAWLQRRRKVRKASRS
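System: N-terminal GST-fused human GASC-1 (KDM4C) fragment, residues 2-372 / Amount: 10 nM GST-KDM4C in enzyme reaction / Also added: H3K9me3 peptide with Fe(II)/2OG / Times: 30 min demethylation and 1 h detection at room temperature / Signal: LANCE TR-FRET / Read-out basis: Fall in 671/618 emission ratio as inhibition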
T cruzi growth-2 = inhibitors of T. cruzi proliferation. T. cruzi beta-gal in NIH3T3, GalScreen luminescence, 90 h. 5,600 compounds, 72% hits. AID 651739. inhibition, % at 8.35 µM. shares compounds with T cruzi growth-1;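 active means mean replicate inhibition above about 95% and at least 55% of replicates individually reaching it, limit read from the data; inconclusive means only one of the two criteria is met; inactive means neither criterion is met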
T cruzi growth-3 = inhibitors of T. cruzi proliferation; AID 651740; 5,600 compounds, 21% hits; inhibition, % at 2.09 µM; shares compounds with T cruzi growth-1; T. cruzi beta-gal in NIH3T3, GalScreen luminescence, 90 h;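 active means mean inhibition above about 95%, with at least 55% of replicates also reaching it, limit read from the data; inconclusive means meets just one of the two conditions; inactive means meets neither condition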;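 further: plate controls were neutral control median for no effect and positive control median for full effect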
3T3 cytotox = NIH/3T3 (mouse) viability loss | shares compounds with T cruzi growth-1 | 5,600 compounds, 14% hits | NIH/3T3 viability, CellTiter-Glo ATP luminescence, 90 h | cytotoxicity (signal decrease), % at 8.35 µM;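 active means mean signal decrease across replicates above about 35% based on untreated-well scatter, with enough replicates individually passing, limit read from the data; inconclusive means no rule stated though some were filed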;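 further: 0% = median of neutral control wells and 100% = median of positive control wells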
3T3 cytotox 2 = kills mouse NIH/3T3 fibroblasts. shares compounds with T cruzi growth-1. 5,600 compounds, 56% hits. inhibition, % at 24.9 µM. NIH/3T3 viability, CellTiter-Glo ATP luminescence, 90 h. AID 651744;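 active means mean loss of cell viability signal at or above a set limit, and enough replicates individually reaching it; inconclusive means meets only the mean limit or only the replicate share; inactive means meets neither condition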;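 further: 0% = median of neutral control wells and 100% = median of positive control wells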
An asterisk follows results filed as active; u = inconclusive; x = no result given; + = active, no number. Only some compounds are listed: those with a hit (about 5.9% of all), similar ones and a draw of the others.

SMILES	T cruzi growth-1	IDH1 R132H inh	Pf Dd2 growth	GASC1 inh	T cruzi growth-2	T cruzi growth-3	3T3 cytotox	3T3 cytotox 2
Cn1c(SCC(=O)Nc2ccccc2Cl)nnc1-c1cccc([N+](=O)[O-])c1	x	0	x	x	x	x	x	x
O=C(O)C1CCCCC1C(=O)Nc1ccc(C(=O)N2CCCCC2)c(Cl)c1 (stereo unspecified)	x	2	x	x	x	x	x	x
C[C@@H]1CN([C@@H](C)CO)C(=O)c2cc(NS(=O)(=O)c3ccc(F)cc3)ccc2O[C@@H](C)CCCCO[C@@H]1CN(C)Cc1ccc2c(c1)OCO2	119*	1	-73	0	106*	45	17	97*
O=C(c1ccccc1F)N1CC[C@@H]2[C@@H](CO)Nc3ccc(C#Cc4ccccc4)cc3[C@@H]21	u	x	-35	-5	109*	86	9	104*
O=C1c2ccccc2C(=O)N1CCc1nc2ccccc2c(=O)n1-c1nc2ccccc2s1	x	-1	x	x	x	x	x	x
Cc1noc(C)c1NC(=O)Nc1ccc2c(c1)C(=O)N(C)[C@@H]1CC[C@H](CC(=O)N[C@@H]3CCN(Cc4ccccc4)C3)O[C@H]1CO2	36	x	-10	2	x	x	x	x
COc1ccccc1NC(=O)c1c(NC(=O)c2ccco2)sc(C)c1C	x	0	x	x	x	x	x	x
CCC(=O)N(C)C[C@H]1Oc2cc(C#CCC3CCCC3)ccc2S(=O)(=O)N([C@@H](C)CO)C[C@@H]1C	128*	6	-77	-1	106*	94	43*	105*
C[C@@H]1CN([C@H](C)CO)S(=O)(=O)c2ccc(-c3ccncc3)cc2O[C@H]1CN(C)C(=O)Nc1ccc(F)cc1	101*	5	-11	1	90	84	-17	75*
Cc1cccc(-c2ccc([C@H]3[C@@H](CO)N4CCCCN(Cc5cncnc5)C[C@@H]34)cc2)c1	106*	x	7	2	95*	85	37*	102*
C[C@H]1CN([C@@H](C)CO)S(=O)(=O)c2ccc(C#Cc3ccccn3)cc2O[C@H]1CN(C)C	x	-8	5	1	x	x	x	x
C[C@H](CO)N1C[C@H](C)[C@H](CN(C)C(=O)Nc2ccccc2)Oc2ncc(C#Cc3ccc(C(F)(F)F)cc3)cc2C1=O	117*	0	-35	x	108*	u	16	105*
Cc1ccc(S(=O)(=O)Nc2ccc3c(c2)C(=O)N([C@@H](C)CO)C[C@@H](C)[C@H](CN(C)C(=O)Nc2ccc(C(F)(F)F)cc2)OCCCC[C@@H](C)O3)cc1	100*	-2	5	-1	102*	113*	32	36*
CO[C@@H]1CN(C)C(=O)c2cc(NC(=O)Nc3ccc(Cl)c(Cl)c3)ccc2OC[C@H](C)NC[C@H]1C	-61	x	-77	-2	x	x	x	x
O=C(Nc1ccc(I)cc1C(=O)NCc1ccco1)c1cccnc1	x	1	x	x	x	x	x	x
O=C(C1CCCC1)N1C[C@H]2[C@@H](c3ccccc31)[C@H](CO)N2C(=O)c1ccccc1F	100*	x	3	4	90	38	6	u
Cc1cccnc1NC(=O)COc1ccc(Cl)cc1Cl	x	2	x	x	x	x	x	x
C[C@H]1CN([C@@H](C)CO)S(=O)(=O)c2ccc(C#Cc3ccncc3)cc2O[C@H]1CN(C)S(=O)(=O)c1ccccc1	70	1	-40	-13	x	x	x	x
O=C(NCCCN1CCOCC1)C1CC(c2cccc(Br)c2)=NO1 (stereo unspecified)	x	0	x	x	x	x	x	x
CN(C)CCCNC(=O)C[C@H]1CC[C@@H]2[C@H](COC[C@H](O)CN2CC2CCCC2)O1	u	x	x	2	70	17	-3	17
COc1ccc(-c2c(-c3ccc(OCc4cnn(-c5ccccc5)c4)c(C)c3O)n[nH]c2C)cc1	x	0	x	x	x	x	x	x
Cc1c(CCC(=O)O)c(=O)oc2cc(O)c(Cl)cc12	x	1	x	x	x	x	x	x
CCCN(C)C[C@@H]1Oc2cc(C#Cc3ccc(OC)cc3)ccc2S(=O)(=O)N([C@@H](C)CO)C[C@@H]1C	u	0	-85*	-4	110*	86	43*	104*
CN(C)CC(=O)N1CCCCN2[C@H](CO)[C@@H](c3ccc(-c4cccnc4)cc3)[C@@H]2C1	101*	x	-39	0	40	-5	-17	-12
CC(=O)Nc1sc2c(c1C(=O)O)CCc1ccccc1-2	x	2	x	x	x	x	x	x
SMILES	T cruzi growth-1	IDH1 R132H inh	Pf Dd2 growth	GASC1 inh	T cruzi growth-2	T cruzi growth-3	3T3 cytotox	3T3 cytotox 2
C[C@@H]1CN([C@@H](C)CO)C(=O)c2cc(C#CCc3ccccc3)cnc2O[C@H]1CN(C)CC1CCOCC1	-23	0	-53	0	x	x	x	x
COc1ccccc1S(=O)(=O)N(C)C[C@@H]1Oc2cc(C#CCC(C)C)ccc2S(=O)(=O)N([C@H](C)CO)C[C@H]1C	103*	0	-83*	0	93	115*	44*	105*
CCC(=O)N1CCCCN2[C@@H](CO)[C@H](c3ccc(-c4cccc(C#N)c4)cc3)[C@@H]2C1	107*	x	27	1	85	77	29	61*
CCCC#Cc1ccc2c(c1)O[C@H](CN(C)C(=O)c1ccccc1F)[C@@H](C)CN([C@H](C)CO)S2(=O)=O	111*	0	-78	-3	110*	84	-19	8
Cc1ccc(NC(=O)CSc2nnc(-c3ccccc3)n2-c2ccccc2)c(Br)c1	x	1	x	x	x	x	x	x
O=C(c1cccc(F)c1)N1CCCCN2[C@@H](CO)[C@H](c3ccc(/C=C/c4ccccc4)cc3)[C@@H]2C1	111*	x	-12	-1	103*	93	45*	103*
COc1cc2c(cc1NC(=O)COc1ccc(Br)cc1Cl)oc1ccccc12	x	0	x	x	x	x	x	x
COc1ccc(NC(=O)c2oc3ccccc3c2NC(=O)Cc2coc3cc(C)cc(C)c23)cc1	x	0	x	x	x	x	x	x
C[C@@H](O)C#Cc1ccc([C@H]2[C@@H](CO)N3CCCCN(C(=O)c4ccc(F)cc4)C[C@@H]23)cc1	103*	x	4	0	46	30	-14	14
O=C(C[C@@H]1CC[C@@H]2[C@H](COC[C@H](O)CN2Cc2ccc(Oc3ccccc3)cc2)O1)N1CCN(c2ccccc2)CC1	115*	x	-70	0	88	70	4	104*
